ChEMBL document CHEMBL1123437, “Isozyme-specific enzyme inhibitors. 12. C- and N-methylmethionines as substrates and inhibitors of methionine adenosyltransferases of normal and hepatoma rat tissues” (J Med Chem, 1986)

How the values were obtained:
[1] = target: S-adenosylmethionine synthetase (MAT 1 and MAT 2) (Rattus norvegicus, UniProt P13444+P18298); assay: Competitive inhibitory activity against methionine adenosyltransferase; type: protein assay
How it was run: (§1)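 Rat kidney M-2 or Novikoff hepatoma M-T MAT, partially purified. Run at 37 °C, pH 8.2 (Tris, KCl, MgCl2, DTT) with 2 mM MgATP. [14C]Met at five or six levels spanning (0.5–4)×KM, with two inhibitor levels (1–3 mM) and no-inhibitor controls. 10 min, HClO4 stop, phosphocellulose disc counting. Ki from replots of double-reciprocal slopes vs inhibitor concentration.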

[2] = target: S-adenosylmethionine synthase isoform type-2 (Rattus norvegicus, UniProt P18298); assay: Competitive inhibitory activity against Methionine adenosyltransferase II; how it was run: as §1
Chain of S-adenosylmethionine synthase isoform type-2 (P18298 whole entry, canonical isoform): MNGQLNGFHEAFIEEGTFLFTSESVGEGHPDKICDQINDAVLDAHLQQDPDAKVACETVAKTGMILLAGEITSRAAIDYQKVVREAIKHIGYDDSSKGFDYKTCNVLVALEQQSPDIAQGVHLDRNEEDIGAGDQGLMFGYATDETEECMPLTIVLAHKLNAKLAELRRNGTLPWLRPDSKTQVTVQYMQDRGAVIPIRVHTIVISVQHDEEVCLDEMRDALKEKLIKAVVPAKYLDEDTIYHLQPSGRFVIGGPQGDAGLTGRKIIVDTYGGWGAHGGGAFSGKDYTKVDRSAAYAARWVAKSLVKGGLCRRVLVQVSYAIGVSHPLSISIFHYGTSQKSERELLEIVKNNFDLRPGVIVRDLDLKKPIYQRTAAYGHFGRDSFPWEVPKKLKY

| Ki [1] [µM] | Ki [2] [µM] | Compound |
| --- | --- | --- |
| 500 | 500 | CSCC(C)C(N)C(=O)O (centres undefined) |
| 3200 | 2400 | CSC(C)C[C@@H](N)C(=O)O (some centres undefined) |
